Source: ChEMBL document CHEMBL1138812, “Synthesis and antiviral evaluation of polyhalogenated imidazole nucleosides: dimensional analogues of 2,5,6-trichloro-1-(beta-D-ribofuranosyl)benzimidazole” (J Med Chem, 2004)

Key:
KB = assay: Concentration required to inhibit KB cell line growth was determined by crystal violet staining method; type: functional, cell-based; conditions: Homo sapiens
Procedure, shortened: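 KB cells, 3000–5000 per well, incubated overnight at 37 °C, then compound added at six to eight concentrations in quadruplicate. Grown 48 h at 37 °C under CO2 (two population doublings), fixed in 95% ethanol, stained with 0.1% crystal violet, dye eluted with acidified ethanol, absorbance 570 nm. IC50 taken from linear regression of percent inhibition against log concentration.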

Human alphaherpesvirus 1 = assay: Inhibitory activity against herpes simplex virus type-1 cultures was determined by ELISA assay; type: functional, organism-based
Procedure, shortened: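 BSC-1 cells, 10000 per well in MEM(E) with 10% calf serum, incubated overnight at 37 °C. Drug added in quadruplicate with HSV-1 (KOS) at 100 pfu/well and incubated 3 days at 37 °C. Plates blocked, probed with HRP-conjugated rabbit anti-HSV-1 and developed with TMB; reaction stopped with H2SO4 and read at 450/570 nm. Percent absorbance reduction versus virus-only wells, IC50 by regression.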

HFF = assay: Concentration required to inhibit stationary human HFF cell line growth was determined by microscopy examination; type: functional, cell-based
Procedure, shortened: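 Toxicity judged by microscopic inspection of uninfected stationary HFF cells in the HCMV plaque assay, scored at the time plaques were counted. Results come from duplicate experiments. IC50 from linear regression of percent inhibition against log concentration.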

Human betaherpesvirus 5 = assay: Concentration required to inhibit plaque formation in human cytomegalovirus cultures was determined; type: functional, organism-based
Procedure, shortened: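 HFF monolayers infected with about 100 pfu/cm² of HCMV Towne strain (plaque-purified P₀). After adsorption, compound (10 mg/mL DMSO stock, diluted in medium) added at four to eight concentrations in duplicate wells. After 7–10 days at 37 °C, cells fixed and stained with crystal violet and plaques counted microscopically. Percent plaque reduction versus drug-free wells, IC50 by regression against log concentration.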

| IC50 (KB) | IC50 (Human alphaherpesvirus 1) | IC50 (Human betaherpesvirus 5) | SMILES | IC50 (HFF) |
| --- | --- | --- | --- | --- |
| > 100 µM | > 100 µM | > 100 µM | OC[C@H]1O[C@@H](n2c(Br)nc(Cl)c2Cl)[C@H](O)[C@H]1O | > 100 µM |
| > 100 µM | > 100 µM | > 100 µM | OC[C@H]1O[C@@H](n2c(Br)nc(Br)c2Br)[C@H](O)[C@H]1O | > 100 µM |
| > 100 µM | > 100 µM | > 100 µM | OCCOCn1c(Br)nc(Cl)c1Cl | > 100 µM |
| > 100 µM | > 100 µM | > 100 µM | OCC(CO)OCn1c(Br)nc(Br)c1Br | > 100 µM |
|  |  | 2 µM | OC[C@H]1OC(n2c(Cl)nc3cc4cc(Cl)c(Cl)cc4cc32)[C@H](O)[C@@H]1O (some centres not stated) |  |
| > 100 µM |  |  | OC[C@H]1O[C@@H](n2c(Cl)nc3cc(Cl)c(Cl)cc32)[C@H](O)[C@@H]1O |  |
| 65 µM | 60 µM | 30 µM | OC[C@H]1O[C@@H](n2c(Br)nc(Br)c2Br)[C@H](O)[C@@H]1O | 100 µM |
| > 100 µM | > 100 µM | > 100 µM | OCC(CO)OCn1c(Br)nc(Cl)c1Cl | > 100 µM |
|  |  | 30 µM | Clc1nc(Cl)c(Cl)[nH]1 | 75 µM |
| > 100 µM | > 100 µM | > 100 µM | OC[C@H]1O[C@@H](n2c(Cl)nc(Cl)c2Cl)[C@H](O)[C@@H]1O | > 100 µM |
|  |  | 41 µM | Clc1nc(Br)[nH]c1Cl | > 100 µM |
| > 100 µM | > 100 µM | > 100 µM | OC[C@H]1O[C@@H](n2c(Br)nc(Cl)c2Cl)[C@H](O)[C@@H]1O | > 100 µM |
| 90 µM | > 100 µM | 32 µM | OCC1OC(n2c(Br)nc(Br)c2Br)[C@@H](O)C1O (some centres not stated) | > 100 µM |
| > 100 µM | > 100 µM | > 100 µM | OCC1OC(n2c(Br)nc(Cl)c2Cl)[C@@H](O)C1O (some centres not stated) | > 100 µM |
| 25 µM | 35 µM | > 100 µM | OCCOCn1c(Cl)nc(Cl)c1Cl | 45 µM |
| > 100 µM | > 100 µM | > 100 µM | OCCOCn1c(Br)nc(Br)c1Br | > 100 µM |
|  |  | 37 µM | Brc1nc(Br)c(Br)[nH]1 | 75 µM |
| > 100 µM | 50 µM | > 100 µM | OC[C@H]1O[C@@H](n2c(Cl)nc(Cl)c2Cl)[C@H](O)[C@H]1O | > 100 µM |
| 25 µM | 30 µM | > 100 µM | OCC(CO)OCn1c(Cl)nc(Cl)c1Cl | > 100 µM |
| > 100 µM | > 100 µM | > 100 µM | OC[C@H]1OC(n2cnc(Br)c2Br)[C@H](O)[C@@H]1O (some centres not stated) | > 100 µM |
| > 100 µM | > 100 µM | > 100 µM | OC[C@H]1OC(n2cnc(Cl)c2Cl)[C@H](O)[C@@H]1O (some centres not stated) | > 100 µM |

| SMILES | IC50 (KB) | IC50 (Human alphaherpesvirus 1) | IC50 (Human betaherpesvirus 5) | IC50 (HFF) |
| --- | --- | --- | --- | --- |
| OC[C@H]1O[C@@H](n2c(Br)nc3cc(Cl)c(Cl)cc32)[C@H](O)[C@@H]1O | > 100 µM |  | 0.7 µM |  |
| OC[C@H]1OC(n2c(Cl)nc3nc4cc(Cl)c(Cl)cc4cc32)[C@H](O)[C@@H]1O (some centres not stated) |  | 70 µM | 2 µM |  |
| OC[C@H]1OC(n2c(Cl)nc3cc4cc(Cl)c(Cl)cc4nc32)[C@H](O)[C@@H]1O (some centres not stated) |  | 90 µM | 18 µM |  |
| OC[C@H]1O[C@@H](n2cnc3cc(Cl)c(Cl)cc32)[C@@H](O)[C@H]1O | 36 µM | 30 µM | 42 µM | 24 µM |
